Data taken from ChEMBL document CHEMBL3102735, “Enhancing the pharmacodynamic profile of a class of selective COX-2 inhibiting nitric oxide donors” (Bioorg Med Chem, 2014).
Active and inactive are the calls of the source. No cut-off for these calls is given here.

How the values were obtained:
Mus musculus [1] = test: Antihyperalgesic activity in Swiss albino mouse assessed as reduction in carrageenan-induced inflammation at 10 mg/kg, po after 60 mins relative to control; assay type: functional; parameters: scale not given: the % may be the effect or the level left
Mus musculus [2] = test: Antihyperalgesic activity in Swiss albino mouse assessed as reduction in carrageenan-induced inflammation at 10 mg/kg, po after 30 mins relative to control; assay type: functional; parameters: scale not given: the % may be the effect or the level left
Mus musculus [3] = test: Analgesic activity in Swiss albino mouse assessed as reduction of acetic acid-induced writhing at 10 mg/kg, po measured every 10 mins after 5 mins of administration relative to control; assay type: functional; parameters: scale not given: the % may be the effect or the level left
In short: (§1)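 Male Swiss albino mice (23–25 g), compound given orally in CMC vehicle; writhing induced by 0.6% acetic acid (10 mL/kg) ip. Stretching movements counted for 10 min, starting 5 min after administration; percent reduction versus CMC-treated animals.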

Mus musculus [4] = test: Antihyperalgesic activity in Swiss albino mouse assessed as reduction in carrageenan-induced inflammation at 10 mg/kg, po after 120 mins relative to control; assay type: functional; parameters: scale not given: the % may be the effect or the level left
Mus musculus [5] = test: Antihyperalgesic activity in Swiss albino mouse assessed as reduction in carrageenan-induced inflammation at 10 mg/kg, po after 90 mins relative to control; assay type: functional; parameters: scale not given: the % may be the effect or the level left
Mus musculus [6] = test: Analgesic activity in po dosed Swiss albino mouse assessed as reduction of acetic acid-induced writhing measured every 10 mins after 5 mins of administration; assay type: functional, organism-based; in short: as §1
Mus musculus [7] = test: Antiinflammatory activity in Swiss albino mouse assessed as reduction in carrageenan-induced paw edema at 10 mg/kg, po relative to control; assay type: functional; parameters: scale not given: the % may be the effect or the level left
In short: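 Intraplantar carrageenan, compound po in CMC; volume of right hind paw measured 4 h after carrageenan injection and compared with saline/carrageenan-treated controls; percent oedema reduction.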

Thoracic aorta [8] = test: Ex vivo vasorelaxant activity in Wistar rat endothelium thoracic aortic ring assessed as reduction of KCl-induced contraction in presence of guanylate cyclase inhibitor ODQ; assay type: functional
In short: (§2)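 Endothelium-denuded thoracic aortic rings from male Wistar rats (250–350 g) in oxygenated Tyrode-type buffer at 37 °C, isometric tension recording. Rings precontracted with 30 mM KCl, then 3-fold increasing compound concentrations (1 nM–10 µM) added, also with 1 µM ODQ preincubated. Emax as % of KCl tone; pIC50; mean ± SE of 6–10 experiments.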

Liver [9] = test: Induction of nitric oxide production in Wistar rat liver homogenate assessed as nitrate level at 1 mM after 1 to 150 mins; assay type: functional, tissue-based
Liver [10] = test: Induction of nitric oxide production in Wistar rat liver homogenate assessed as nitrate level at 1 mM; assay type: functional, tissue-based; settings: TDE = time-dependent effect
Liver [11] = test: Induction of nitric oxide production in Wistar rat liver homogenate assessed as NOx level at 1 mM; assay type: functional, tissue-based; settings: TDE = time-dependent effect
Liver [12] = test: Induction of nitric oxide production in Wistar rat liver homogenate assessed as nitrite level at 1 mM after 1 to 150 mins; assay type: functional, tissue-based
Liver [13] = test: Induction of nitric oxide production in Wistar rat liver homogenate assessed as NOx level at 1 mM after 1 to 150 mins; assay type: functional, tissue-based
Thoracic aorta [14] = test: Ex vivo vasorelaxant activity in Wistar rat endothelium thoracic aortic ring assessed as reduction of KCl-induced contraction; assay type: functional, tissue-based; in short: as §2
Liver [15] = test: Induction of nitric oxide production in Wistar rat liver homogenate assessed as nitrite level at 1 mM; assay type: functional, tissue-based; settings: TDE = time-dependent effect
Thoracic aorta [16] = test: Ex vivo vasorelaxant activity in Wistar rat endothelium thoracic aortic ring assessed as reduction of KCl-induced contraction at 0.001 uM to 10 uM relative to control; assay type: functional; in short: as §2
Mus musculus [17] = test: Analgesic activity in Swiss albino mouse assessed as reduction of acetic acid-induced writhing at 20 mg/kg, po measured every 10 mins after 5 mins of administration relative to control; assay type: functional; parameters: scale not given: the % may be the effect or the level left; in short: as §1
[18] = biological target: T1, Prostaglandin G/H synthase 2 (Mus musculus) (UniProt Q05769); test: Inhibition of LPS-induced COX-2 in mouse J774 cells using arachidonic acid as substrate assessed as inhibition of prostaglandin E2 production at 10 uM preincubated for 15 mins followed by substrate addition measured after 30 mins by RIA; assay type: cell-based
T1 sequence (whole entry): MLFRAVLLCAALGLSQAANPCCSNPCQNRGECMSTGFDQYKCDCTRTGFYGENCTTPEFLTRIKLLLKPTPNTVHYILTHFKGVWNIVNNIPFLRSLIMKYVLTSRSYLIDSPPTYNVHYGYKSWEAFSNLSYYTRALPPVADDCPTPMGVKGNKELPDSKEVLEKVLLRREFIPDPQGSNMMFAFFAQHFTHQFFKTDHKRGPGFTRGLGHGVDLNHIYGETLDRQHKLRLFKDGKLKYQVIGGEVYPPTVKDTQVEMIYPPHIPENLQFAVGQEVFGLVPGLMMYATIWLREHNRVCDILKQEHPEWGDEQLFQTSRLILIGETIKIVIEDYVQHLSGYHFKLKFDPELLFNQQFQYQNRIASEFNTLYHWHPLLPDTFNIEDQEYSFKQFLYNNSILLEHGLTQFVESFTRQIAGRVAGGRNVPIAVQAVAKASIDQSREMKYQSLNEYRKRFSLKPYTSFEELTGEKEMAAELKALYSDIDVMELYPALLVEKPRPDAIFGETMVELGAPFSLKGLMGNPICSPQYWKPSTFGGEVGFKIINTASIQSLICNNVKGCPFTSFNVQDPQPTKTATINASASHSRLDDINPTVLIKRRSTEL

[19] = biological target: T2, Prostaglandin G/H synthase 1 (Mus musculus, UniProt P22437); test: Inhibition of COX-1 in mouse J774 cells using arachidonic acid as substrate assessed as inhibition of prostaglandin E2 production preincubated for 15 mins followed by substrate addition measured after 30 mins by RIA; assay type: cell-based
T2 sequence (P22437 whole entry): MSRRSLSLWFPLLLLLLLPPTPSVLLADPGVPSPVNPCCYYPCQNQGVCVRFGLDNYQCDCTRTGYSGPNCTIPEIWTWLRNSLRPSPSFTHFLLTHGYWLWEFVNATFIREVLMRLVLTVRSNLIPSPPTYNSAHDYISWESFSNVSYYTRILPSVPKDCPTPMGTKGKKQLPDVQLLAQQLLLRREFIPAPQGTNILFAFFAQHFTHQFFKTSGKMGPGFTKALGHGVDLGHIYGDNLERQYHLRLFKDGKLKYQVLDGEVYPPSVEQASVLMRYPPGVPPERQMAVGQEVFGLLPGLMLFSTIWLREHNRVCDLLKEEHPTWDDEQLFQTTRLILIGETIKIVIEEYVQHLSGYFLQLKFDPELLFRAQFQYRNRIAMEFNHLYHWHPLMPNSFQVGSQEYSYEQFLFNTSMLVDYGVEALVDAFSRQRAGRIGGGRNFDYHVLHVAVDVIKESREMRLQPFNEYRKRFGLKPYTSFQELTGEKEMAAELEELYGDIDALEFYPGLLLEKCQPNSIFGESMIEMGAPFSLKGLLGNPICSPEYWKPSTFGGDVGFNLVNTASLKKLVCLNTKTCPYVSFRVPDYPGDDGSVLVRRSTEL
In short: (§3)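 J774 murine macrophages pretreated 15 min with compound (10 µM; lower concentrations 0.01–1 µM where needed), then incubated 30 min at 37 °C with 15 µM arachidonic acid; supernatant PGE2 measured by RIA. Triplicate wells, mean of three experiments of percent inhibition versus control; IC50 by sigmoidal fit.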

J774 = test: Selectivity index, ratio of IC50 for COX-1 to IC50 for COX-2 in mouse J774 cells; assay type: cell-based
In short: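 J774 macrophages stimulated 24 h with E. coli LPS (10 µg/mL) to induce COX-2, with or without compound (0.01–10 µM); supernatant PGE2 by RIA. Triplicate wells, three experiments, percent inhibition versus control, IC50 by sigmoidal fit; selectivity as COX-1/COX-2 IC50 ratio.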

[20] = biological target: T3, Prostaglandin G/H synthase 1 (Mus musculus) (UniProt P22437); test: Inhibition of COX-1 in mouse J774 cells using arachidonic acid as substrate assessed as inhibition of prostaglandin E2 production at 10 uM preincubated for 15 mins followed by substrate addition measured after 30 mins by RIA; assay type: cell-based; in short: as §3
T3 sequence (whole entry): T2 sequence (P22437 whole entry)

Mus musculus [21] = test: Analgesic activity in Swiss albino mouse assessed as reduction of acetic acid-induced writhing at 3 mg/kg, po measured every 10 mins after 5 mins of administration relative to control; assay type: functional; parameters: scale not given: the % may be the effect or the level left; in short: as §1
[22] = biological target: T4, Prostaglandin G/H synthase 2 (Mus musculus, UniProt Q05769); test: Inhibition of LPS-induced COX-2 in mouse J774 cells using arachidonic acid as substrate assessed as inhibition of prostaglandin E2 production preincubated for 15 mins followed by substrate addition measured after 30 mins by RIA; assay type: cell-based
T4 sequence (Q05769 whole entry): T1 sequence (whole entry)

Mus musculus [23] = test: Analgesic activity in Swiss albino mouse assessed as reduction of acetic acid-induced writhing at 40 mg/kg, po measured every 10 mins after 5 mins of administration relative to control; assay type: functional; parameters: scale not given: the % may be the effect or the level left; in short: as §1
[24] = biological target: T5, Prostaglandin G/H synthase 2 (Homo sapiens, UniProt P35354); parameters: species or system Blood
T5 sequence (P35354 whole entry): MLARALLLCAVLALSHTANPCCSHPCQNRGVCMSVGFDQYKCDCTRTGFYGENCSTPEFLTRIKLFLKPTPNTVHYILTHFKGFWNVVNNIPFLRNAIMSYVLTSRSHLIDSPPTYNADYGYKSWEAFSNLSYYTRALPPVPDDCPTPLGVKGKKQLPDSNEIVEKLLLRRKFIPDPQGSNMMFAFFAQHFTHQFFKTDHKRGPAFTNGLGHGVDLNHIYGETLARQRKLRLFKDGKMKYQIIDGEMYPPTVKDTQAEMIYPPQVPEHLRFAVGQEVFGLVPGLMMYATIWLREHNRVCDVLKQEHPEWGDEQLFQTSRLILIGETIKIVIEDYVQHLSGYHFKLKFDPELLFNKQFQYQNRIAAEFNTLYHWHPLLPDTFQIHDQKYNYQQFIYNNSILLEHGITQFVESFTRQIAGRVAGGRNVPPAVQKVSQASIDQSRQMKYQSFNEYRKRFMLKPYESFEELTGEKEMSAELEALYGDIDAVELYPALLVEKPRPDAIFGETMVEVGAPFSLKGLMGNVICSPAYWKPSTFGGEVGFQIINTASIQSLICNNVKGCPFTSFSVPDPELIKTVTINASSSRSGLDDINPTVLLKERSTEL

[25] = biological target: Prostaglandin G/H synthase 1 (Homo sapiens, UniProt P23219); test: Inhibition of COX-1 in human whole blood assessed as thromboxane B2 production by RIA
Prostaglandin G/H synthase 1 (Homo sapiens, UniProt P23219), sequence (P23219 whole entry): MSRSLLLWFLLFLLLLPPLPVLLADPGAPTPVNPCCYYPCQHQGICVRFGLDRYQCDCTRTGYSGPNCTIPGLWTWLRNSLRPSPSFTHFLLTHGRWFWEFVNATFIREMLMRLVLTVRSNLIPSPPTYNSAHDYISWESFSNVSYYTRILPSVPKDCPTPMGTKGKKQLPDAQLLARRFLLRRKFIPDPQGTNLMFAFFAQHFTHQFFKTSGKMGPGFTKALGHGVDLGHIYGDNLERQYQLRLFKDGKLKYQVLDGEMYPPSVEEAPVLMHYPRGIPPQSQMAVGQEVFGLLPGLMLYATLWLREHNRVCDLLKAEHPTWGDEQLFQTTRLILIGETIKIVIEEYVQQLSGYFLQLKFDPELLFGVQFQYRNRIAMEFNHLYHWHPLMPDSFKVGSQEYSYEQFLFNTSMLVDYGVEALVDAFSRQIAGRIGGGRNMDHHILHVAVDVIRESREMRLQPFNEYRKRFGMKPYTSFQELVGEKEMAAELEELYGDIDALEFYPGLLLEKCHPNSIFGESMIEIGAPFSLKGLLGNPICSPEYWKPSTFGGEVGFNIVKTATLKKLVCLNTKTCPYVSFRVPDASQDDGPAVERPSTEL

Structure (SMILES) | IC50 (Thoracic aorta [14]) | inhibition [18] | IC50 [19] | inhibition [20] | IC50 [22] | Activity (Mus musculus [3]) | Activity (Mus musculus [6]) | Activity (Thoracic aorta [8]) | Emax (Thoracic aorta [16]) | Activity (Mus musculus [17]) | Ratio IC50 (J774) | Activity (Mus musculus [21]) | other results
Cc1ccc(-c2cc(C(F)(F)F)nn2-c2ccc(S(N)(=O)=O)cc2)cc1 [CELECOXIB] |  |  |  |  |  | 59% | Dose-dependent effect |  |  |  |  |  | Activity (Mus musculus [1]): 75%; Activity (Mus musculus [2]): 45%; Activity (Mus musculus [4]): 39%; Activity (Mus musculus [5]): 56%; Activity (Mus musculus [7]): 17%
COc1ccc2cc([C@H](C)C(=O)OCCCCO[N+](=O)[O-])ccc2c1 [NAPROXCINOD] | 468 nM |  |  |  |  |  |  | inactive | 68% |  |  |  | Activity (Liver [9]): 340 µM; Activity (Liver [10]): tde; Activity (Liver [11]): tde; Activity (Liver [12]): 27.6 µM; Activity (Liver [13]): 368 µM; Activity (Liver [15]): tde
Cc1c(CC(=O)NCCCO[N+](=O)[O-])cc(-c2ccc(S(C)(=O)=O)cc2)n1-c1cccc(F)c1 | 1660 nM | 100% | > 10000 nM | 0% | 250 nM | 0% | Dose-dependent effect | inactive | 69% | 8.6% | > 40 |  | Activity (Mus musculus [23]): 30%

Further lines, with some results ahead:

IC50 (Thoracic aorta [14]) | inhibition [18] | IC50 [19] | inhibition [20] | IC50 [22] | Structure (SMILES) | Activity (Mus musculus [3]) | Activity (Mus musculus [6]) | Activity (Thoracic aorta [8]) | Emax (Thoracic aorta [16]) | Activity (Mus musculus [17]) | Ratio IC50 (J774) | Activity (Mus musculus [21]) | other results
 | 100% | > 10000 nM | 0% | 310 nM | Cc1c(CC(=O)NCCCO[N+](=O)[O-])cc(-c2ccc(S(C)(=O)=O)cc2)n1-c1ccc(F)cc1 | 37% | Dose-dependent effect |  |  | 37% | > 32 | 17% | 
 | 100% | > 10000 nM | 0% |  | Cc1c(CC(=O)NCCO)cc(-c2ccc(S(C)(=O)=O)cc2)n1-c1ccc(F)cc1 | 37% | Dose-dependent effect |  |  | 61% | > 33 |  | IC50 [24]: 1400 nM; IC50 [25]: 1900 nM
 | 89% | > 10000 nM | 6% |  | Cc1c(CC(=O)NC(CCO[N+](=O)[O-])C(=O)O)cc(-c2ccc(S(C)(=O)=O)cc2)n1-c1ccc(F)cc1 (racemic) | 30% | Dose-dependent effect | inactive |  | 54% | > 6.2 | 0% | 
